{"source": "ChEMBL document CHEMBL1153265", "about": "“Quinolines as a novel structural class of potent and selective PDE4 inhibitors: optimisation for oral administration” (Bioorg Med Chem Lett, 2009)", "key": {"[1]": {"assay": "AUC in Sprague-Dawley CD rat at 1 mg/kg, po", "assay_type": "ADME, organism-based", "parameters": "dose 1 mg/kg, route oral", "conditions": "plasma", "summary_of_the_method": "(§1)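 Male CD Sprague rats, each compound given intravenously and orally at 1 mg/kg. Pharmacokinetic parameters derived from both routes.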"}, "Blood": {"test_system": "Blood", "assay": "Inhibition of LPS-induced TNFalpha production in human whole blood", "assay_type": "functional, tissue-based"}, "Homo sapiens": {"organism": "Homo sapiens", "assay": "Selectivity for human recombinant PDE4B over human recombinant PDE5", "summary_of_the_method": "(§2)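 Catalytic activity of human recombinant PDE4B, PDE3 purified from bovine aorta and human recombinant PDE5 was measured by scintillation proximity assay in 96-well format. Selectivity compares inhibition of PDE4B with inhibition of the other enzyme.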"}, "[2]": {"assay": "Selectivity for human recombinant PDE4B over bovine aorta PDE3", "assay_type": "tissue-based", "summary_of_the_method": "as §2"}, "[3]": {"target": "3',5'-cyclic-AMP phosphodiesterase 4B (Homo sapiens, UniProt Q07343)", "sequence (Q07343 whole entry)": "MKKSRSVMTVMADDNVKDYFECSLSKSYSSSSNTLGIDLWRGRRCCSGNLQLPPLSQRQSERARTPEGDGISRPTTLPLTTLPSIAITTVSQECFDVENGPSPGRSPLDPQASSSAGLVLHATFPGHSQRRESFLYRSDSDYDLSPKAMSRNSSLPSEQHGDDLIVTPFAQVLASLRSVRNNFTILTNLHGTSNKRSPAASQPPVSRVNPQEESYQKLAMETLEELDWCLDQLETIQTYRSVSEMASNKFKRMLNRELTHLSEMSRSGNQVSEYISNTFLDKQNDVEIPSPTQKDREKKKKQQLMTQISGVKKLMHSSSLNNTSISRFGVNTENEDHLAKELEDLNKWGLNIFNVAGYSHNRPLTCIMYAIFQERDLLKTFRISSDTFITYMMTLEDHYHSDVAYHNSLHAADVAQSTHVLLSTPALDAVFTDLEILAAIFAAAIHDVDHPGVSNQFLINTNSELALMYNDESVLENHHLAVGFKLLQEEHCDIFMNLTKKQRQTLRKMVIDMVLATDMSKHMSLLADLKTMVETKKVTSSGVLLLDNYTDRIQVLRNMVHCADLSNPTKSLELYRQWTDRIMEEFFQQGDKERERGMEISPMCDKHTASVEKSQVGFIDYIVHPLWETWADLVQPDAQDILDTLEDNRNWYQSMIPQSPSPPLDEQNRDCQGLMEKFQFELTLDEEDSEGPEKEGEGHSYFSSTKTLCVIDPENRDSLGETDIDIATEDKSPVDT", "assay": "Inhibition of human recombinant PDE4B by scintillation proximity assay"}, "[4]": {"assay": "Selectivity for human recombinant PDE4B over PDE6"}, "[5]": {"assay": "Selectivity for human recombinant PDE4B over PDE2"}, "[6]": {"assay": "Half life in Sprague-Dawley CD rat at 1 mg/kg, iv and 1 mg/kg, po", "assay_type": "ADME, organism-based", "conditions": "in vivo", "summary_of_the_method": "as §1"}, "[7]": {"assay": "Solubility of the compound", "assay_type": "physicochemical"}, "[8]": {"assay": "Selectivity for human recombinant PDE4B over PDE1"}, "[9]": {"assay": "Clearance in Sprague-Dawley CD rat at 1 mg/kg, iv and 1 mg/kg, po", "assay_type": "ADME, organism-based", "conditions": "in vivo", "summary_of_the_method": "as §1"}, "[10]": {"assay": "Selectivity for human recombinant PDE4B over PDE7"}, "[11]": {"assay": "Oral bioavailability in Sprague-Dawley CD rat at 1 mg/kg", "assay_type": "ADME, organism-based", "conditions": "in vivo", "summary_of_the_method": "as §1"}}, "data": [{"smiles": "COc1cc(Nc2c(C(N)=O)cnc3c(Cl)cc(S(C)(=O)=O)cc23)ccc1F", "values": [{"measurement": "AUC", "setting": "[1]", "value": 16, "unit": "ng·h/mL"}, {"measurement": "IC50", "setting": "Blood", "value": 7.94, "unit": "nM"}]}, {"smiles": "O=C(Nc1c(Cl)cncc1Cl)c1ccc(OC(F)F)c(OCC2CC2)c1", "note": "[ROFLUMILAST]", "values": [{"measurement": "fold change (FC)", "setting": "Homo sapiens", "value": "> 300"}, {"measurement": "IC50", "setting": "Blood", "value": 20, "unit": "nM"}, {"measurement": "fold change (FC)", "setting": "[2]", "value": "> 300"}]}, {"smiles": "COc1cc(Nc2c(C(N)=O)cnc3c(OC)cc(S(C)(=O)=O)cc23)ccc1F", "values": [{"measurement": "IC50", "setting": "[3]", "value": 5.01, "unit": "nM"}, {"measurement": "AUC", "setting": "[1]", "value": 81, "unit": "ng·h/mL"}, {"measurement": "IC50", "setting": "Blood", "value": 251, "unit": "nM"}]}, {"smiles": "COc1cccc(Nc2c(-c3nc(C)no3)cnc3ccc(S(C)(=O)=O)cc23)c1", "values": [{"measurement": "IC50", "setting": "[3]", "value": 15800, "unit": "nM"}]}, {"smiles": "Cc1cc(S(C)(=O)=O)cc2c(Nc3cccc(C#N)c3)c(C(N)=O)cnc12", "values": [{"measurement": "fold change (FC)", "setting": "[4]", "value": "> 100"}, {"measurement": "fold change (FC)", "setting": "[5]", "value": "> 100"}, {"measurement": "half-life", "setting": "[6]", "value": 2.3, "unit": "h"}, {"measurement": "IC50", "setting": "Blood", "value": 25.1, "unit": "nM"}, {"measurement": "solubility", "setting": "[7]", "value": 18, "unit": "µg/mL"}, {"measurement": "fold change (FC)", "setting": "[8]", "value": "> 100"}, {"measurement": "clearance", "setting": "[9]", "value": 19, "unit": "mL/min/kg"}, {"measurement": "fold change (FC)", "setting": "[10]", "value": "> 100"}, {"measurement": "bioavailability", "setting": "[11]", "value": 27, "unit": "%"}]}, {"smiles": "CS(=O)(=O)c1ccc2ncc(C(N)=O)c(Nc3cccc(C#N)c3)c2c1", "values": [{"measurement": "IC50", "setting": "[3]", "value": 20, "unit": "nM"}, {"measurement": "half-life", "setting": "[6]", "value": 0.9, "unit": "h"}, {"measurement": "IC50", "setting": "Blood", "value": 316, "unit": "nM"}, {"measurement": "clearance", "setting": "[9]", "value": 16, "unit": "mL/min/kg"}, {"measurement": "bioavailability", "setting": "[11]", "value": 23, "unit": "%"}]}, {"smiles": "CNC(=O)c1cnc2ccc(S(C)(=O)=O)cc2c1Nc1cccc(OC)c1", "values": [{"measurement": "IC50", "setting": "[3]", "value": 3160, "unit": "nM"}]}, {"smiles": "CS(=O)(=O)c1ccc2ncc(C(N)=O)c(Nc3cccc(CN)c3)c2c1", "values": [{"measurement": "IC50", "setting": "[3]", "value": 79.4, "unit": "nM"}, {"measurement": "IC50", "setting": "Blood", "value": 1260, "unit": "nM"}]}, {"smiles": "CS(=O)(=O)c1ccc2ncc(C(N)=O)c(NC3CCOCC3)c2c1", "values": [{"measurement": "IC50", "setting": "[3]", "value": "> 31600", "unit": "nM"}]}, {"smiles": "CS(=O)(=O)c1ccc2ncc(C(N)=O)c(Nc3cccc(Cl)c3F)c2c1", "values": [{"measurement": "IC50", "setting": "[3]", "value": 6.31, "unit": "nM"}, {"measurement": "half-life", "setting": "[6]", "value": 2, "unit": "h"}, {"measurement": "IC50", "setting": "Blood", "value": 251, "unit": "nM"}, {"measurement": "solubility", "setting": "[7]", "value": 12, "unit": "µg/mL"}, {"measurement": "clearance", "setting": "[9]", "value": 13, "unit": "mL/min/kg"}, {"measurement": "bioavailability", "setting": "[11]", "value": 47, "unit": "%"}]}, {"smiles": "COc1cccc(Nc2c(C(N)=O)cnc3ccc(S(=O)(=O)c4ccccc4)cc23)c1", "values": [{"measurement": "IC50", "setting": "[3]", "value": 1.58, "unit": "nM"}]}, {"smiles": "CS(=O)(=O)c1ccc2ncc(C(N)=O)c(Nc3cccc4c3CCO4)c2c1", "values": [{"measurement": "IC50", "setting": "[3]", "value": 2.51, "unit": "nM"}, {"measurement": "half-life", "setting": "[6]", "value": 1.7, "unit": "h"}, {"measurement": "IC50", "setting": "Blood", "value": 25.1, "unit": "nM"}, {"measurement": "solubility", "setting": "[7]", "value": 43, "unit": "µg/mL"}, {"measurement": "clearance", "setting": "[9]", "value": 38, "unit": "mL/min/kg"}, {"measurement": "bioavailability", "setting": "[11]", "value": 38, "unit": "%"}]}, {"smiles": "CS(=O)(=O)c1ccc2ncc(C(N)=O)c(Nc3cccc(O)c3)c2c1", "values": [{"measurement": "IC50", "setting": "[3]", "value": 100, "unit": "nM"}, {"measurement": "fold change (FC)", "setting": "Homo sapiens", "value": "> 300"}, {"measurement": "solubility", "setting": "[7]", "value": 30, "unit": "µg/mL"}, {"measurement": "fold change (FC)", "setting": "[2]", "value": "> 300"}]}, {"smiles": "CS(=O)(=O)c1ccc2ncc(C(N)=O)c(Nc3cccnc3)c2c1", "values": [{"measurement": "IC50", "setting": "[3]", "value": 100, "unit": "nM"}, {"measurement": "IC50", "setting": "Blood", "value": 2000, "unit": "nM"}]}, {"smiles": "CS(=O)(=O)c1ccc2ncc(C(N)=O)c(Oc3cccc(Cl)c3)c2c1", "values": [{"measurement": "IC50", "setting": "[3]", "value": 3160, "unit": "nM"}]}, {"smiles": "COc1cc(Nc2c(C(N)=O)cnc3ccc(S(C)(=O)=O)cc23)ccc1F", "values": [{"measurement": "IC50", "setting": "[3]", "value": 31.6, "unit": "nM"}, {"measurement": "AUC", "setting": "[1]", "value": 530, "unit": "ng·h/mL"}, {"measurement": "half-life", "setting": "[6]", "value": 1.9, "unit": "h"}, {"measurement": "IC50", "setting": "Blood", "value": 158, "unit": "nM"}, {"measurement": "solubility", "setting": "[7]", "value": 4, "unit": "µg/mL"}, {"measurement": "clearance", "setting": "[9]", "value": 21, "unit": "mL/min/kg"}, {"measurement": "bioavailability", "setting": "[11]", "value": 65, "unit": "%"}]}, {"smiles": "CS(=O)(=O)c1ccc2ncc(C(N)=O)c(N)c2c1", "values": [{"measurement": "IC50", "setting": "[3]", "value": "> 31600", "unit": "nM"}]}, {"smiles": "COc1cc(Nc2c(C(N)=O)cnc3c(C)cc(S(C)(=O)=O)cc23)ccc1F", "values": [{"measurement": "IC50", "setting": "[3]", "value": 0.316, "unit": "nM"}, {"measurement": "fold change (FC)", "setting": "[4]", "value": "> 100"}, {"measurement": "AUC", "setting": "[1]", "value": 770, "unit": "ng·h/mL"}, {"measurement": "fold change (FC)", "setting": "[5]", "value": "> 100"}, {"measurement": "half-life", "setting": "[6]", "value": 1.6, "unit": "h"}, {"measurement": "IC50", "setting": "Blood", "value": 7.94, "unit": "nM"}, {"measurement": "solubility", "setting": "[7]", "value": 5, "unit": "µg/mL"}, {"measurement": "fold change (FC)", "setting": "[8]", "value": "> 100"}, {"measurement": "clearance", "setting": "[9]", "value": 16, "unit": "mL/min/kg"}, {"measurement": "fold change (FC)", "setting": "[10]", "value": "> 100"}, {"measurement": "bioavailability", "setting": "[11]", "value": 82, "unit": "%"}]}, {"smiles": "CS(=O)(=O)c1ccc2ncc(C(N)=O)c(Nc3cccc(C(=O)O)c3)c2c1", "values": [{"measurement": "IC50", "setting": "[3]", "value": 5010, "unit": "nM"}]}, {"smiles": "COc1cccc(Nc2c(CN)cnc3ccc(S(=O)(=O)c4ccccc4)cc23)c1", "values": [{"measurement": "IC50", "setting": "[3]", "value": 251, "unit": "nM"}]}, {"smiles": "CS(=O)(=O)c1ccc2ncc(C(N)=O)c(Sc3cccc(Cl)c3)c2c1", "values": [{"measurement": "IC50", "setting": "[3]", "value": 20000, "unit": "nM"}]}, {"smiles": "COc1cccc(Nc2c(C(N)=O)cnc3ccc(S(C)(=O)=O)cc23)c1", "values": [{"measurement": "half-life", "setting": "[6]", "value": 1.1, "unit": "h"}, {"measurement": "solubility", "setting": "[7]", "value": 5, "unit": "µg/mL"}, {"measurement": "clearance", "setting": "[9]", "value": 10, "unit": "mL/min/kg"}, {"measurement": "bioavailability", "setting": "[11]", "value": 10, "unit": "%"}]}, {"smiles": "CN(c1cccc(Cl)c1)c1c(C(N)=O)cnc2ccc(S(C)(=O)=O)cc12", "values": [{"measurement": "IC50", "setting": "[3]", "value": 1000, "unit": "nM"}]}, {"smiles": "COc1cc(Nc2c(C(N)=O)cnc3c(F)cc(S(C)(=O)=O)cc23)ccc1F", "values": [{"measurement": "IC50", "setting": "Blood", "value": 15.8, "unit": "nM"}]}, {"smiles": "COc1cccc(Nc2c(C#N)cnc3ccc(S(C)(=O)=O)cc23)c1", "values": [{"measurement": "IC50", "setting": "[3]", "value": 501, "unit": "nM"}]}, {"smiles": "COc1cccc(Nc2c(C(=O)O)cnc3ccc(S(=O)(=O)c4ccccc4)cc23)c1", "values": [{"measurement": "IC50", "setting": "[3]", "value": 12600, "unit": "nM"}]}, {"smiles": "CS(=O)(=O)c1ccc2ncc(C(N)=O)c(Nc3cccc(Cl)c3)c2c1", "values": [{"measurement": "IC50", "setting": "[3]", "value": 15.8, "unit": "nM"}, {"measurement": "IC50", "setting": "Blood", "value": 251, "unit": "nM"}, {"measurement": "solubility", "setting": "[7]", "value": 2, "unit": "µg/mL"}]}, {"smiles": "COc1cccc(Nc2cc(C(N)=O)nc3ccc(S(C)(=O)=O)cc23)c1", "values": [{"measurement": "IC50", "setting": "[3]", "value": 7940, "unit": "nM"}]}, {"smiles": "CCc1cc(S(C)(=O)=O)cc2c(Nc3ccc(F)c(OC)c3)c(C(N)=O)cnc12", "values": [{"measurement": "IC50", "setting": "Blood", "value": 12.6, "unit": "nM"}]}, {"smiles": "COc1cccc(Nc2c(-c3nnc(C)o3)cnc3ccc(S(C)(=O)=O)cc23)c1", "values": [{"measurement": "IC50", "setting": "[3]", "value": 20000, "unit": "nM"}]}]}
